Assay outcomes as filed in PubChem.
NR2E3 ag-1: activates human NR2E3 receptor; hit rate 0.35% among 360,000; CHO-S Gal4-NCOR/VP16-NR2E3 two-hybrid, luciferase; inhibition of corepressor binding, % at 3.98 µM; AID 602229; Q9Y5X4;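 active means inhibition above the mean of all tested compounds plus 3 SD, cut at about 70% in these data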;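 further: 0% = DMSO with NR2E3 transfected cells and 100% = cells lacking NR2E3 construct; higher means lower luciferase signal from less NR2E3 corepressor binding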
Target sequence (Q9Y5X4 whole entry, looked up, the tested form may be a part): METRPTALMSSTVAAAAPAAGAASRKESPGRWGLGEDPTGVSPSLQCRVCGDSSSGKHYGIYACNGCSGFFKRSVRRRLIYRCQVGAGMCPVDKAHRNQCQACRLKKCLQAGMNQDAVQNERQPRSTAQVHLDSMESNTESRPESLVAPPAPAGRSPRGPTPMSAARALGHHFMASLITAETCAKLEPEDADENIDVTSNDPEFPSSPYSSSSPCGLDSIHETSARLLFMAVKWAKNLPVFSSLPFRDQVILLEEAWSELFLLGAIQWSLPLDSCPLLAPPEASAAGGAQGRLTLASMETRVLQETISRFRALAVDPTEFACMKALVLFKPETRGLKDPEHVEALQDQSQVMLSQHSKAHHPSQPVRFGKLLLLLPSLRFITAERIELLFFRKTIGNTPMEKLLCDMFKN
NR1D1 modulator: modulators of human Rev-erb alpha DNA binding; P20393; Rev-erbα–FITC-DNA binding, fluorescence polarization, 90 min; activity, % at 10 µM; hit rate 0.79% among 370,000; AID 1259318;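 active means activity above about 14%, limit read from the data; passing the limit was not always enough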;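 further: 0% = DMSO wells with 35 nM protein and 100% = DMSO wells with 750 nM protein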
PG9 binder: small molecules binding HIV-1 gp120 antibody PG9; AID 624416; inhibition, % at 6.7 µM; hit rate 0.43% among 360,000; TR-FRET gp120-PG9 antibody binding; in the data active means inhibition above about 8.5%
SKN-1 block: inhibitors of C. elegans SKN-1. C. elegans VP596 Pgst-4::GFP/RFP ratio, acrylamide-induced, 24 h. inhibition, % at 21.8 µM. hit rate 0.49% among 360,000;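 active means interference check ratio from 0.5 to 1.5 plus GFP to RFP signal ratio inhibition reaching or exceeding a fixed threshold, cut at about 30% in these data, passing the limit was not always enough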
MT1-MMP act inh: MT1-MMP (human) activation inhibition; HT1080 RFP-PRO-GFP cells, GFP/RFP ratio fluorescence, overnight; percent of plate control window, DMSO zero; GFP/RFP ratio change, % at 20 µM; hit rate 0.061% among 360,000; AID 651647;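 active means GFP/RFP ratio change of at least 30% with cell ATP level not reduced by more than half and red fluorescence within 50% of control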
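Test system: HT1080 RFP-PRO-GFP cells; Benchmarks: DMSO and RFP-L50D-GFP cell wells; Timing: cells overnight before dosing, compound overnight, 37 °C, 5% CO2; Compound: one 20 µM compound dose with 1% DMSO; Read-out: GFP/RFP fluorescence ratio.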
NR2E3 ag-2: activates human photoreceptor nuclear receptor NR2E3. Q9Y5X4. GST-NR2E3/biotin-RetCOR TR-FRET, 1536-well. inhibition of corepressor binding, % at 4.78 µM. hit rate 0.12% among 320,000. AID 2300;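 active means percent inhibition above the cutoff of mean plus 3 SD of all tested compounds, set per screening campaign, cut at about 20% in these data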;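 further: 0% = DMSO wells and 100% = biotin wells as full block of FRET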
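Test system: GST-NR2E3 and biotin-RetCOR proteins | Quantity: 1.35 nM GST-tagged NR2E3 final | Medium: Tris pH 7.5 | Also added: 7 nM biotin-RetCOR | Dosing: Compound at 4.8 µM, single dose | Timing: 5 h at 4 °C | Detection: Time-resolved FRET | Read-out basis: Percent inhibition | Benchmarks: Biotin wells as high control, 0.6% DMSO wells as low control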
NR2E3 ag confirm: confirmation of human NR2E3 agonists; hit rate 51% among 2,300; inhibition, % at 3.98 µM; shares compounds with NR2E3 ag-1; CHO-S mammalian two-hybrid NR2E3-NCOR, luciferase luminescence;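 active means average inhibition above a cutoff equal to the mean inhibition of all tested compounds plus one SD, cut at about 70% in these data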;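 further: 0% = DMSO in NR2E3 cells and 100% = DMSO in cells lacking NR2E3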
VP16 counter: counter-screen for NR2E3 agonists: GAL4-VP16 reporter inhibitors. shares compounds with NR2E3 ag-1. CHO-S GAL4-VP16 luciferase reporter, luminescence. inhibition, % at 3.98 µM. hit rate 29% among 2,300. AID 624379;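 active means mean inhibition above a cutoff equal to the average over all tested compounds plus one standard deviation, cut at about 70% in these data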;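 further: luciferase from a UAS reporter driven by GAL4-VP16 transactivation; 0% = DMSO with VP16-transfected cells and 100% = DMSO with cells lacking VP16; higher means less reporter light so more repression of VP16 activity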
The depositor's hits bear a star; nt = not tested or not shown. This is a sample that favours compounds with a hit; in the whole collection about 1.9% have one here.

SMILES	NR2E3 ag-1	NR1D1 modulator	PG9 binder	SKN-1 block	MT1-MMP act inh	NR2E3 ag-2	NR2E3 ag confirm	VP16 counter
Cc1c(C)n(C)c2ccc(C(=O)NCCCN3CCCCC3C)cc12 (stereo not given)	0.5	-3.9	-3.8	9.6	-0.7	0.9	nt	nt
Cc1ccc2[nH]c3c(c2c1)CCCC3NC(=O)CCl (stereo not given)	87.7*	nt	nt	4.7	-6.9	0.5	89.0*	72.5*
CCOC(=O)Cc1csc(NC(=O)Cc2ccc(Cl)cc2)n1	1.9	0.8	-1.0	-11.0	1.5	2.6	nt	nt
Oc1ccccc1/C=N/NC(=S)NC1CC2C=CC1C2 (stereo not given)	-5.6	-0.5	-0.5	-13.2	3.3	-4.3	nt	nt
C=CCC1(CC=C)CCCN1C(=O)c1cc(COc2cncc(Cl)c2)on1	89.6*	-0.3	-1.8	11.7	-15.4	-0.2	86.6*	69.2
Cc1ccc(NC(=O)C2CCCN(c3ncccn3)C2)cc1C (stereo not given)	-24.7	-2.3	-4.7	7.1	-2.6	-3.6	nt	nt
CSc1ccc(CN2C(=O)C(F)(F)Oc3c(C(C)=O)cccc32)cc1	48.6	nt	nt	12.7	-0.7	nt	44.4	53.3
FC(F)(F)c1ccccc1-n1c(-c2ccco2)n[nH]c1=S	62.9	-2.3	1.2	8.5	-2.4	0.3	19.7	2.6
c1ccc(-c2cc(CSc3nc4ccccc4[nH]3)on2)cc1	63.0	-3.1	-0.2	-9.1	4.1	0.1	83.3*	50.7
Nc1nc2ccccc2cc1C(=O)NCCCCc1ccccc1	96.1*	nt	nt	17.8	12.9	nt	97.3*	90.1*
COc1cccc(C(=O)N[C@H](C(=O)N2CCC[C@H]2C(=O)NCc2ccccc2)c2ccccc2)c1	nt	-6.0	-0.7	nt	nt	nt	nt	nt
O=S1(=O)c2ccc(N3CCC[C@@H]3CO)cc2OCCCN1C1CC1	nt	-1.8	nt	nt	nt	nt	nt	nt
O=C(N[C@H](C(=O)N1CCC[C@H]1C(=O)NCCc1ccccc1Cl)C1CCCCC1)C1CC1	nt	8.0	-0.6	nt	nt	nt	nt	nt
O=C(O)c1cccc(Nc2ccc([N+](=O)[O-])c3nonc23)c1	-25.1	-7.1	-5.8	29.6	9.3	-8.1	nt	nt
O=C(OCC#CCSc1nnc(-c2cccc3ccccc23)o1)c1ccccc1	nt	2.4	nt	nt	nt	nt	nt	nt
CC(C)[C@H](CO)N(Cc1cccc(F)c1)c1nc(Nc2cccc(Cl)c2)c2ncn(C(C)C)c2n1	-7.8	-1.9	-0.5	8.5	-8.6	1.6	nt	nt
COCCn1c(C)cc(C2=NNC(=Nc3ccccc3F)SC2)c1C	88.0*	-0.5	-0.7	-14.6	7.7	0.3	56.9	39.8
COc1cccc2c1C(=O)c1c(O)c3c(c(O)c1C2=O)CC(O)(C(C)=O)CC3OC1CC(N(C)C)C(O)C(C)O1 (stereo not given)	88.5*	14.5	-8.9	74.2	-13.7	nt	99.8*	51.6
O=C(C1CCN(c2ncnc3c2sc2cccc(F)c23)CC1)N1CCCCC1	nt	-9.2	nt	nt	nt	nt	nt	nt
Cc1cc(N2CCOCC2)n2ncc(-c3ccccc3)c2n1	-37.5	3.5	-0.1	10.5	1.1	2.7	nt	nt
O=C(NCc1cccc(C(F)(F)F)c1)c1[nH]c(C(F)(F)F)nc1-c1ccccc1	91.0*	nt	nt	-4.8	0.7	nt	59.2	27.4
Cc1cc(N2CCOCC2)n2ncc(-c3ccc(Cl)cc3)c2n1	12.5	8.4	1.3	14.1	-1.9	-1.4	nt	nt
COc1ccccc1C(=O)N1CCC2CCNC2C1 (stereo not given)	nt	-3.5	1.9	nt	nt	nt	nt	nt
Cc1nc2ccc(NS(=O)(=O)c3c(F)cc(F)cc3Br)cc2s1	74.7*	-0.8	-0.7	19.1	-4.0	1.7	71.6*	61.6
CC(C)(C)C(=O)Nc1ccc(Sc2ccc([N+](=O)[O-])cc2)cc1	53.1	-0.8	1.4	9.7	nt	-2.0	78.5*	54.0
CC(=O)[C@@]1(O)CCC2C3C=C(Cl)C4=CC(=O)[C@@H]5C[C@H]5[C@]4(C)C3CC[C@@]21C (stereo not given in full)	nt	-1.4	nt	nt	nt	nt	nt	nt
